In ChEMBL document CHEMBL1144026, “Synthesis and anticonvulsant evaluation of N-substituted isoquinoline AMPA receptor antagonists” (2008) one finds ED50 and Activity data, which are given here for 18 compounds.

For assay [1], the species on record is Mus musculus. The assay is described as follows: Anticonvulsant activity against audiogenic tonus seizures in DBA/2 mouse after 30 mins. Format: functional. As to conditions: DBA/2, 0.5 h. A digest of the protocol:
(§1)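 DBA/2 mice aged 22 to 25 days, of either sex, in groups of 10. Dosed ip (0.1 mL/10 g) as a fresh solution in 50% DMSO/50% saline, or given vehicle. After 30 min, 60 s habituation under a dome, then 12–16 kHz, 109 dB sound for 60 s or until tonic extension. Seizure phase incidence and latency were scored. ED50 (≥32 animals, 95% confidence limits) by Litchfield–Wilcoxon.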

The species entered for assay [2] is Mus musculus. The assay is described as follows: Anticonvulsant activity against audiogenic clonus seizures in DBA/2 mouse after 30 mins. Format: functional. Conditions: DBA/2, 0.5 h. In short, it runs like this:
as §1

Assay [3] is described as follows: (§2) Reduction in AMPA-mediated current in CA1 pyramidal neurons of Wistar rat at 50 uM after 5 mins by patch clamp technique. Further details: scale not given: the % may be the effect or the level left. Format: functional, Pyramidal neuron. In short, it runs like this: (§3)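 Whole-cell patch clamp of single CA1 pyramidal neurons; pipette 1.5–3 MΩ, K-gluconate-based intracellular solution. (S)-AMPA 5 μM pulsed for 5 s by fast solution changer; test agent bath-perfused 5 min. Peak amplitude minus baseline and current duration from ≥3 consecutive responses per neuron, control vs drug; unpaired t test per neuron, Wilcoxon matched pairs across neurons.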
(Patch clamp records ionic current or voltage across a cell membrane.)

Assay [4] deals with Pyramidal neuron. Described as §2. Format: functional. In short, it runs like this:
as §3

Activity calls are given as the source filed them. The calls are words filed in the database; no cut-off is given here.

On to `COc1cc2c(cc1OC)C(c1ccc(Br)cc1)N(C(=O)CN1CCCCC1)CC2` (stereo unspecified), for which the values for the 50% effective dose (ED50) in assay [1] and in assay [2] were 8.17 µmol/kg and 12.7 µmol/kg, respectively.

For the compound `CCN(CC)C(=O)C(=O)N1CCc2cc(OC)c(OC)cc2C1c1ccc(Cl)cc1` (stereo unspecified), the values for the median effective dose (ED50) in assay [1] and in assay [2] were 67.7 µmol/kg and 75.9 µmol/kg, respectively.

Regarding `CCN(CC)C(=O)C(=O)N1CCc2cc(OC)c(OC)cc2C1c1ccc(F)cc1` (stereo unspecified), the ED50 in assay [1] and in assay [2] was greater than 100 µmol/kg each time.

Turning to `COc1cc2c(cc1OC)C(c1ccccc1)N(C(=O)C(=O)N1CCCC1)CC2` (stereo unspecified), the ED50 (as a rule, the dose at which the effect has come halfway, by size or by number of responders) in assay [1] was 54.6 µmol/kg; in assay [2], greater than 100 µmol/kg.

As to `CCN(CC)C(=O)C(=O)N1CCc2cc(OC)c(OC)cc2C1c1ccccc1` (stereo unspecified), the ED50 was 53.3 µmol/kg in assay [1] and 65.1 µmol/kg in assay [2].

For `COc1cc2c(cc1OC)C(c1ccccc1)N(C(=O)C(=O)N1CCOCC1)CC2` (stereo unspecified), the figures for the ED50 in assay [1] and in assay [2] were 72.1 µmol/kg and greater than 100 µmol/kg, respectively.

On to `COc1cc2c(cc1OC)C(c1ccc(Cl)cc1)N(C(=O)C(=O)N1CCOCC1)CC2` (stereo unspecified), for which the ED50 in assay [1] amounted to 46.9 µmol/kg; in assay [2], 91 µmol/kg.

`COc1cc2c(cc1OC)C(c1ccc(F)cc1)N(C(=O)C(=O)N1CCOCC1)CC2` (stereo unspecified): the values for the ED50 in assay [1] and in assay [2] were 90.2 µmol/kg and greater than 100 µmol/kg, respectively.

For `COc1cc2c(cc1OC)C(c1ccc(F)cc1)N(C(=O)C(=O)N1CCCCC1)CC2` (stereo unspecified), the ED50 in assay [1] worked out at 38.7 µmol/kg; in assay [2] it was 44.6 µmol/kg. The compound also yielded an Activity in assay [3] of 60%.

Take `COc1cc2c(cc1OC)C(c1ccc(Br)cc1)N(C(=O)C(=O)N1CCCC1)CC2` (stereo unspecified): the ED50 in assay [1] stood at 45.4 µmol/kg; in assay [2], 89.2 µmol/kg.

On to `COc1cc2c(cc1OC)C(c1ccc(Cl)cc1)N(C(=O)C(=O)N1CCCC1)CC2` (stereo unspecified), for which the values for the ED50 in assay [1] and in assay [2] were 37.2 µmol/kg and 58.1 µmol/kg, respectively.

Take `COc1cc2c(cc1OC)C(c1ccc(Cl)cc1)N(C(=O)C(=O)N1CCCCC1)CC2` (stereo unspecified): the values for the ED50 in assay [1] and in assay [2] were 65.3 µmol/kg and 88.4 µmol/kg, respectively.

`COc1cc2c(cc1OC)C(c1ccccc1)N(C(=O)C(=O)N1CCCCC1)CC2` (stereo unspecified): the results for the ED50 in assay [1] and in assay [2] were 55.3 µmol/kg and 98.1 µmol/kg, respectively.

For `COc1cc2c(cc1OC)C(c1ccc(F)cc1)N(C(=O)C(=O)N1CCCC1)CC2` (stereo unspecified), the ED50 in assay [1] is 73 µmol/kg; in assay [2] it was greater than 100 µmol/kg.

Consider `COc1cc2c(cc1OC)C(c1ccc(Br)cc1)N(C(=O)C(=O)N1CCCCC1)CC2` (stereo unspecified), for which the ED50 came out at 41.6 µmol/kg in assay [1] and 60.5 µmol/kg in assay [2].

`CC1=NN=C(c2ccc(N)cc2)c2cc3c(cc2C1)OCO3`: the outcome in assay [4] was Active.

For `COc1cc2c(cc1OC)C(c1ccc(Br)cc1)N(C(=O)C(=O)N1CCOCC1)CC2` (stereo unspecified), the ED50 in assay [1] and in assay [2] was greater than 100 µmol/kg each time.

With `CCN(CC)C(=O)C(=O)N1CCc2cc(OC)c(OC)cc2C1c1ccc(Br)cc1` (stereo unspecified), the ED50 in assay [1] and in assay [2] was greater than 100 µmol/kg each time.
